According to ChEMBL document CHEMBL2062435, “Synthesis and in vitro antibacterial activity of gemifloxacin derivatives containing a substituted benzyloxime moiety” (2012):

system: Enterococcus faecium; experiment: Antimicrobial activity against Enterococcus faecium 10-5 after 18-24 hrs by two-fold serial dilution method; assay type: functional
Method in brief: (§1)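 Agar-medium twofold serial dilution against Gram-positive and Gram-negative strains; MIC taken as the lowest compound concentration giving complete inhibition of bacterial growth after incubation at 35 °C for 18-24 h.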

Structure (SMILES) | MIC [µg/mL]
COc1cc(CO/N=C2\CN(c3nc4c(cc3F)c(=O)c(C(=O)O)cn4C3CC3)CC2CN)cc(Cl)c1OC.CS(=O)(=O)O (racemic) | 8

system: Staphylococcus epidermidis; experiment: Antimicrobial activity against extended spectrum beta-lactamases-producing methicillin-sensitive Staphylococcus epidermidis 10-11 after 18-24 hrs by two-fold serial dilution method; assay type: functional; method in brief: as §1

Structure (SMILES) | MIC [µg/mL]
COc1cc(CO/N=C2\CN(c3nc4c(cc3F)c(=O)c(C(=O)O)cn4C3CC3)CC2CN)cc(Cl)c1OC.CS(=O)(=O)O (racemic) | 2

system: Enterococcus faecalis; experiment: Antimicrobial activity against Enterococcus faecalis 10-7 after 18-24 hrs by two-fold serial dilution method; assay type: functional; method in brief: as §1

Structure (SMILES) | MIC [µg/mL]
COc1cc(CO/N=C2\CN(c3nc4c(cc3F)c(=O)c(C(=O)O)cn4C3CC3)CC2CN)cc(Cl)c1OC.CS(=O)(=O)O (racemic) | 2

system: Escherichia coli; experiment: Antimicrobial activity against extended spectrum beta-lactamases-producing Escherichia coli 10-3 after 18-24 hrs by two-fold serial dilution method; assay type: functional; method in brief: as §1

Structure (SMILES) | MIC [µg/mL]
COc1cc(CO/N=C2\CN(c3nc4c(cc3F)c(=O)c(C(=O)O)cn4C3CC3)CC2CN)cc(Cl)c1OC.CS(=O)(=O)O (racemic) | > 128

system: Klebsiella pneumoniae; experiment: Antimicrobial activity against Klebsiella pneumoniae 10-3 after 18-24 hrs by two-fold serial dilution method; assay type: functional; method in brief: as §1

Structure (SMILES) | MIC [µg/mL]
COc1cc(CO/N=C2\CN(c3nc4c(cc3F)c(=O)c(C(=O)O)cn4C3CC3)CC2CN)cc(Cl)c1OC.CS(=O)(=O)O (racemic) | 8

system: Klebsiella pneumoniae; experiment: Antimicrobial activity against extended spectrum beta-lactamases-producing Klebsiella pneumoniae 10-1 after 18-24 hrs by two-fold serial dilution method; assay type: functional; method in brief: as §1

Structure (SMILES) | MIC [µg/mL]
COc1cc(CO/N=C2\CN(c3nc4c(cc3F)c(=O)c(C(=O)O)cn4C3CC3)CC2CN)cc(Cl)c1OC.CS(=O)(=O)O (racemic) | > 128

system: Streptococcus pneumoniae; experiment: Antimicrobial activity against extended spectrum beta-lactamases-producing Streptococcus pneumoniae 10-4 after 18-24 hrs by two-fold serial dilution method; assay type: functional; method in brief: as §1

Structure (SMILES) | MIC [µg/mL]
COc1cc(CO/N=C2\CN(c3nc4c(cc3F)c(=O)c(C(=O)O)cn4C3CC3)CC2CN)cc(Cl)c1OC.CS(=O)(=O)O (racemic) | 0.03

system: Escherichia coli; experiment: Antimicrobial activity against Escherichia coli 10-1 after 18-24 hrs by two-fold serial dilution method; assay type: functional; method in brief: as §1

Structure (SMILES) | MIC [µg/mL]
COc1cc(CO/N=C2\CN(c3nc4c(cc3F)c(=O)c(C(=O)O)cn4C3CC3)CC2CN)cc(Cl)c1OC.CS(=O)(=O)O (racemic) | > 128

system: Staphylococcus aureus; experiment: Antimicrobial activity against Staphylococcus aureus ATCC […] after 18-24 hrs by two-fold serial dilution method; assay type: functional; method in brief: as §1

Structure (SMILES) | MIC [µg/mL]
COc1cc(CO/N=C2\CN(c3nc4c(cc3F)c(=O)c(C(=O)O)cn4C3CC3)CC2CN)cc(Cl)c1OC.CS(=O)(=O)O (racemic) | < 0.008

system: Staphylococcus epidermidis; experiment: Antimicrobial activity against extended spectrum beta-lactamases-producing methicillin-resistant Staphylococcus epidermidis 10-10 after 18-24 hrs by two-fold serial dilution method; assay type: functional
Method in brief: (§2)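 Agar twofold serial dilution MIC against clinical isolates. MIC was taken as the lowest concentration giving complete inhibition of bacterial growth after incubation at 35 °C for 18-24 h.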

Structure (SMILES) | MIC [µg/mL]
COc1cc(CO/N=C2\CN(c3nc4c(cc3F)c(=O)c(C(=O)O)cn4C3CC3)CC2CN)cc(Cl)c1OC.CS(=O)(=O)O (racemic) | 2

system: Staphylococcus aureus; experiment: Antimicrobial activity against extended spectrum beta-lactamases-producing methicillin-sensitive Staphylococcus aureus 10-14 after 18-24 hrs by two-fold serial dilution method; assay type: functional; method in brief: as §1

Structure (SMILES) | MIC [µg/mL]
COc1cc(CO/N=C2\CN(c3nc4c(cc3F)c(=O)c(C(=O)O)cn4C3CC3)CC2CN)cc(Cl)c1OC.CS(=O)(=O)O (racemic) | 0.015

system: Pseudomonas aeruginosa; experiment: Antimicrobial activity against Pseudomonas aeruginosa 10-12 after 18-24 hrs by two-fold serial dilution method; assay type: functional; method in brief: as §1

Structure (SMILES) | MIC [µg/mL]
COc1cc(CO/N=C2\CN(c3nc4c(cc3F)c(=O)c(C(=O)O)cn4C3CC3)CC2CN)cc(Cl)c1OC.CS(=O)(=O)O (racemic) | 16

system: Escherichia coli; experiment: Antimicrobial activity against Escherichia coli ATCC 25922 after 18-24 hrs by two-fold serial dilution method; assay type: functional; method in brief: as §1

Structure (SMILES) | MIC [µg/mL]
COc1cc(CO/N=C2\CN(c3nc4c(cc3F)c(=O)c(C(=O)O)cn4C3CC3)CC2CN)cc(Cl)c1OC.CS(=O)(=O)O (racemic) | 0.015

system: Escherichia coli; experiment: Antimicrobial activity against extended spectrum beta-lactamases-producing Escherichia coli 10-4 after 18-24 hrs by two-fold serial dilution method; assay type: functional; method in brief: as §1

Structure (SMILES) | MIC [µg/mL]
COc1cc(CO/N=C2\CN(c3nc4c(cc3F)c(=O)c(C(=O)O)cn4C3CC3)CC2CN)cc(Cl)c1OC.CS(=O)(=O)O (racemic) | 16

system: Pseudomonas aeruginosa; experiment: Antimicrobial activity against extended spectrum beta-lactamases-producing Pseudomonas aeruginosa 10-15 after 18-24 hrs by two-fold serial dilution method; assay type: functional; method in brief: as §1

Structure (SMILES) | MIC [µg/mL]
COc1cc(CO/N=C2\CN(c3nc4c(cc3F)c(=O)c(C(=O)O)cn4C3CC3)CC2CN)cc(Cl)c1OC.CS(=O)(=O)O (racemic) | 32

system: Pseudomonas aeruginosa; experiment: Antimicrobial activity against extended spectrum beta-lactamases-producing Pseudomonas aeruginosa 10-5 after 18-24 hrs by two-fold serial dilution method; assay type: functional; method in brief: as §1

Structure (SMILES) | MIC [µg/mL]
COc1cc(CO/N=C2\CN(c3nc4c(cc3F)c(=O)c(C(=O)O)cn4C3CC3)CC2CN)cc(Cl)c1OC.CS(=O)(=O)O (racemic) | 16

system: Staphylococcus aureus; experiment: Antimicrobial activity against extended spectrum beta-lactamases-producing methicillin-sensitive Staphylococcus aureus 10-13 after 18-24 hrs by two-fold serial dilution method; assay type: functional; method in brief: as §1

Structure (SMILES) | MIC [µg/mL]
COc1cc(CO/N=C2\CN(c3nc4c(cc3F)c(=O)c(C(=O)O)cn4C3CC3)CC2CN)cc(Cl)c1OC.CS(=O)(=O)O (racemic) | 0.015

system: Staphylococcus epidermidis; experiment: Antimicrobial activity against extended spectrum beta-lactamases-producing methicillin-resistant Staphylococcus epidermidis 10-13 after 18-24 hrs by two-fold serial dilution method; assay type: functional; method in brief: as §2

Structure (SMILES) | MIC [µg/mL]
COc1cc(CO/N=C2\CN(c3nc4c(cc3F)c(=O)c(C(=O)O)cn4C3CC3)CC2CN)cc(Cl)c1OC.CS(=O)(=O)O (racemic) | 0.25
